# Laboratory results as given in ChEMBL document CHEMBL5649168, “Discovery of a selective catalytic p300/CBP inhibitor that targets lineage-specific tumours” (Nature, 2017).
# Activity calls are given as the source filed them. The rule behind the calls is not given here.
# What was measured:
# SU-DHL-8 = test: Antiproliferative activity against human SU-DHL-8 cells assessed as inhibition of cell viability incubated for 3 to 5 days by Celltiter-Glo luminescent assay; type: functional, cell-based
# NCI-H1373 = test: Antiproliferative activity against human NCI-H1373 cells assessed as inhibition of cell viability incubated for 3 to 5 days by Celltiter-Glo luminescent assay; type: functional, cell-based
# [1] = molecular target: Inhibitor of nuclear factor kappa-B kinase subunit epsilon (Homo sapiens, UniProt Q14164); test: Inhibition of IKKE (unknown origin)
# Insulin receptor = Insulin receptor (Homo sapiens, UniProt P06213); test: Inhibition of InsR (unknown origin)
# NCI-H23 = test: Antiproliferative activity against human NCI-H23 cells assessed as inhibition of cell viability incubated for 3 to 5 days by Celltiter-Glo luminescent assay; type: functional, cell-based
# [2] = molecular target: Tyrosine-protein kinase ABL1 (Homo sapiens, UniProt P00519); test: Inhibition of Abl (unknown origin)
# Aurora kinase B = Aurora kinase B (Homo sapiens, UniProt Q96GD4); test: Inhibition of Aurora1 (unknown origin)
# Karpas-1106P = test: Antiproliferative activity against human KARPAS-1106P cells assessed as inhibition of cell viability incubated for 3 to 5 days by Celltiter-Glo luminescent assay; type: functional, cell-based
# OPM-2 = test: Antiproliferative activity against human OPM-2 cells assessed as inhibition of cell viability incubated for 3 to 5 days by Celltiter-Glo luminescent assay; type: functional, cell-based
# [3] = molecular target: Tyrosine-protein kinase Lck (Homo sapiens, UniProt P06239); test: Inhibition of Lck (unknown origin)
# [4] = molecular target: Tyrosine-protein kinase JAK2 (Homo sapiens, UniProt O60674); test: Inhibition of JAK2 (unknown origin)
# [5] = molecular target: Serine/threonine-protein kinase D3 (Homo sapiens, UniProt O94806); test: Inhibition of PRKCN (unknown origin)
# [6] = molecular target: Serine/threonine-protein kinase pim-2 (Homo sapiens, UniProt Q9P1W9); test: Inhibition of Pim2 (unknown origin)
# K562 = test: Antiproliferative activity against human K562 cells assessed as inhibition of cell viability incubated for 3 to 5 days by Celltiter-Glo luminescent assay; type: functional, cell-based
# SK-MEL-2 = test: Antiproliferative activity against human SK-MEL-2 cells assessed as inhibition of cell viability incubated for 3 to 5 days by Celltiter-Glo luminescent assay; type: functional, cell-based
# HCC1143 = test: Antiproliferative activity against human HCC1143 cells assessed as inhibition of cell viability incubated for 3 to 5 days by Celltiter-Glo luminescent assay; type: functional, cell-based
# THP-1 = test: Antiproliferative activity against human THP-1 cells assessed as inhibition of cell viability incubated for 3 to 5 days by Celltiter-Glo luminescent assay; type: functional, cell-based
# NCI-H128 = test: Antiproliferative activity against human NCI-H128 cells assessed as inhibition of cell viability incubated for 3 to 5 days by Celltiter-Glo luminescent assay; type: functional, cell-based
# DU-4475 = test: Antiproliferative activity against human DU-4475 cells assessed as inhibition of cell viability incubated for 3 to 5 days by Celltiter-Glo luminescent assay; type: functional, cell-based
# [7] = Tmax in CB17 SCID mouse xenografted with LuCaP-77 CR cell at 100 mg/kg, ip administered for 7 days; type: ADME, organism-based; conditions: in vivo, time 7 day
# CAL-120 = test: Antiproliferative activity against human CAL-120 cells assessed as inhibition of cell viability incubated for 3 to 5 days by Celltiter-Glo luminescent assay; type: functional, cell-based
# [8] = molecular target: Proto-oncogene tyrosine-protein kinase Src (Homo sapiens, UniProt P12931); test: Inhibition of Src (unknown origin)
# [9] = molecular target: BDNF/NT-3 growth factors receptor (Homo sapiens, UniProt Q16620); test: Inhibition of TrkB (unknown origin)
# [10] = molecular target: CREB-binding protein/Histone acetyltransferase p300 (Homo sapiens, UniProt Q09472+Q92793); test: Inhibition of p300/CBP in human 22Rv1 cells assessed as reduction in H3K18Ac level incubated for 3 hrs by Hoechst 33342 staining based high content microscopy analysis; type: cell-based
# Outline: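 Cells received an 8-point half-log dilution series from 10 µM. They were then fixed in 10% formaldehyde (10 min, RT), permeabilised with 0.1% Triton X-100 and blocked with 1% BSA for 1 h. Primary antibodies were applied overnight at 4 °C, followed by Alexa488 anti-rabbit, Alexa555 anti-mouse and Hoechst 33342 for 1 h. Fifteen fields per well were imaged and average mean intensity taken. EC50 came from a sigmoidal fit.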
# SUD4 = test: Antiproliferative activity against human SU-DHL-4 cells assessed as inhibition of cell viability incubated for 3 to 5 days by Celltiter-Glo luminescent assay; type: functional, cell-based
# HCC1806 = test: Antiproliferative activity against human HCC1806 cells assessed as inhibition of cell viability incubated for 3 to 5 days by Celltiter-Glo luminescent assay; type: functional, cell-based
# Raji = test: Antiproliferative activity against human Raji cells assessed as inhibition of cell viability incubated for 3 to 5 days by Celltiter-Glo luminescent assay; type: functional, cell-based
# [11] = molecular target: Mitogen-activated protein kinase 9 (Homo sapiens, UniProt P45984); test: Inhibition of JNK2 (unknown origin)
# MAO-A = MAO-A (Homo sapiens, UniProt P21397); test: Inhibition of MAO-A (unknown origin) at 10 uM by radioligand binding assay relative to control
# [12] = molecular target: Bromodomain-containing protein 4 (Homo sapiens, UniProt O60885); test: Inhibition of BRD4 (unknown origin)
# cells = conditions: Homo sapiens, SC-1
# [13] = molecular target: Calcium/calmodulin-dependent protein kinase kinase 2 (Homo sapiens, UniProt Q96RR4); test: Inhibition of CAMKK2 (unknown origin)
# [14] = molecular target: Mitogen-activated protein kinase 1 (Homo sapiens, UniProt P28482); test: Inhibition of Erk2 (unknown origin)
# [15] = Inhibition of CDK8/Cyclin C (unknown origin); set-up: species or system Homo sapiens
# SK-MEL-1 = test: Antiproliferative activity against human SK-MEL-1 cells assessed as inhibition of cell viability incubated for 3 to 5 days by Celltiter-Glo luminescent assay; type: functional, cell-based
# [16] = molecular target: Vascular endothelial growth factor receptor 1 (Homo sapiens, UniProt P17948); test: Inhibition of Flt1 (unknown origin)
# [17] = Half life in CB17 SCID mouse xenografted with LuCaP-77 CR cell at 200 mg/kg, ip administered for 7 days; type: ADME, organism-based; conditions: in vivo, time 7 day
# LuCaP-77 CR cell = conditions: Homo sapiens, dose 100.0 mg/kg, time 7.0 day
# AMO1 = test: Antiproliferative activity against human AMO1 cells assessed as inhibition of cell viability incubated for 3 to 5 days by Celltiter-Glo luminescent assay; type: functional, cell-based
# DOHH-2 = test: Antiproliferative activity against human DOHH-2 cells assessed as inhibition of cell viability incubated for 3 to 5 days by Celltiter-Glo luminescent assay; type: functional, cell-based
# NCI-H1836 = test: Antiproliferative activity against human NCI-H1836 cells assessed as inhibition of cell viability incubated for 3 to 5 days by Celltiter-Glo luminescent assay; type: functional, cell-based
# Chain of Mitogen-activated protein kinase 1 (P28482 whole entry): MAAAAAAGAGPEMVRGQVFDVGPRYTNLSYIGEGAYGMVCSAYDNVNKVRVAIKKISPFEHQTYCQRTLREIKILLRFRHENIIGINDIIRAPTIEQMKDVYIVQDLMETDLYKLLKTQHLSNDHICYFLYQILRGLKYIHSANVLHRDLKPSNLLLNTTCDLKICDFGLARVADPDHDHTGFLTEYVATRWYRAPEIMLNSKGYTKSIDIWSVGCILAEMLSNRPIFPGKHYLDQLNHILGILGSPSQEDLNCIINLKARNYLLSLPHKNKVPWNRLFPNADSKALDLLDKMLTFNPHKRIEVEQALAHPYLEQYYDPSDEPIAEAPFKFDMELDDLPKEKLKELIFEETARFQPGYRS
# Chain of MAO-A (P21397 whole entry): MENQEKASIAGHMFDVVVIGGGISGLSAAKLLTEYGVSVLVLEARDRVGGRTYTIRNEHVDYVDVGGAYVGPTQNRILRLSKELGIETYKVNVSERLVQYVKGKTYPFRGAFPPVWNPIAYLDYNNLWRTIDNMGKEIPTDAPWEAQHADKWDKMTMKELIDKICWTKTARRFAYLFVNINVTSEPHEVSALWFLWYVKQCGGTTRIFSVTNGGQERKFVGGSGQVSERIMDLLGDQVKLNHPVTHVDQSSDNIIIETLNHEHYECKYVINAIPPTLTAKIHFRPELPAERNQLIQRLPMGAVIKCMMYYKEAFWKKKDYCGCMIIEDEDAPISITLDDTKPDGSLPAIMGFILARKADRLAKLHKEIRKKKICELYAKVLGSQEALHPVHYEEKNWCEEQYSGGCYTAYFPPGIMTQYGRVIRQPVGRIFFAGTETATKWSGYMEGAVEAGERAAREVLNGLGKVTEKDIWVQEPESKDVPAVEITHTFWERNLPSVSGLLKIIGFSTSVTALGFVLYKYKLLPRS
# Chain of Proto-oncogene tyrosine-protein kinase Src (P12931 2-536 limits assumed): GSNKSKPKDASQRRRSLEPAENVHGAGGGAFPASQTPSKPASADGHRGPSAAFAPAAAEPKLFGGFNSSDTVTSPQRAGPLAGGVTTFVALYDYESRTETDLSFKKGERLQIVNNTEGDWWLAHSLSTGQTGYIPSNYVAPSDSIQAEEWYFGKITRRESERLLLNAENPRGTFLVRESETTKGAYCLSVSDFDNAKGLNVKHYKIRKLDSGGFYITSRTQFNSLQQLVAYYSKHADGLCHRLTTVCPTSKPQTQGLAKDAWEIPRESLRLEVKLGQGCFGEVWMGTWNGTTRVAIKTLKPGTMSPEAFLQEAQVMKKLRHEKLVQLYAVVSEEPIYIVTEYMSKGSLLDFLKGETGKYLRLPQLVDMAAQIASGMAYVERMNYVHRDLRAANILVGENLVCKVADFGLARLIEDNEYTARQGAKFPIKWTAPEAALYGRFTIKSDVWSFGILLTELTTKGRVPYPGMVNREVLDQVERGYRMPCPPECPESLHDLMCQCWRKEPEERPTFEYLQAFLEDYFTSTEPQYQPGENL
# Chain of Tyrosine-protein kinase Lck (P06239 whole entry): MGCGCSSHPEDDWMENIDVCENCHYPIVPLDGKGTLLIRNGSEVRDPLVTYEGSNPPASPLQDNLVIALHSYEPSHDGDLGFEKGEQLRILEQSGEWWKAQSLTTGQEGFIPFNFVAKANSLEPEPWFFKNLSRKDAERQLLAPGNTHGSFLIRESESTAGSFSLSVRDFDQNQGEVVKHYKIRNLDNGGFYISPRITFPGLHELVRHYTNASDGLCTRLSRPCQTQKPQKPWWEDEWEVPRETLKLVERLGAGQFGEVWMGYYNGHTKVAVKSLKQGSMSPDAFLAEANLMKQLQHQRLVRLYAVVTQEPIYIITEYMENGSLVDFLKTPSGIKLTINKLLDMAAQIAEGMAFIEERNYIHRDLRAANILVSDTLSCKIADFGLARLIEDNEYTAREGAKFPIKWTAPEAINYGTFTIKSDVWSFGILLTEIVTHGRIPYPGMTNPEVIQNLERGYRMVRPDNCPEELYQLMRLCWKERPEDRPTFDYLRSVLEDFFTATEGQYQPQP
# Chain of BDNF/NT-3 growth factors receptor (Q16620 whole entry): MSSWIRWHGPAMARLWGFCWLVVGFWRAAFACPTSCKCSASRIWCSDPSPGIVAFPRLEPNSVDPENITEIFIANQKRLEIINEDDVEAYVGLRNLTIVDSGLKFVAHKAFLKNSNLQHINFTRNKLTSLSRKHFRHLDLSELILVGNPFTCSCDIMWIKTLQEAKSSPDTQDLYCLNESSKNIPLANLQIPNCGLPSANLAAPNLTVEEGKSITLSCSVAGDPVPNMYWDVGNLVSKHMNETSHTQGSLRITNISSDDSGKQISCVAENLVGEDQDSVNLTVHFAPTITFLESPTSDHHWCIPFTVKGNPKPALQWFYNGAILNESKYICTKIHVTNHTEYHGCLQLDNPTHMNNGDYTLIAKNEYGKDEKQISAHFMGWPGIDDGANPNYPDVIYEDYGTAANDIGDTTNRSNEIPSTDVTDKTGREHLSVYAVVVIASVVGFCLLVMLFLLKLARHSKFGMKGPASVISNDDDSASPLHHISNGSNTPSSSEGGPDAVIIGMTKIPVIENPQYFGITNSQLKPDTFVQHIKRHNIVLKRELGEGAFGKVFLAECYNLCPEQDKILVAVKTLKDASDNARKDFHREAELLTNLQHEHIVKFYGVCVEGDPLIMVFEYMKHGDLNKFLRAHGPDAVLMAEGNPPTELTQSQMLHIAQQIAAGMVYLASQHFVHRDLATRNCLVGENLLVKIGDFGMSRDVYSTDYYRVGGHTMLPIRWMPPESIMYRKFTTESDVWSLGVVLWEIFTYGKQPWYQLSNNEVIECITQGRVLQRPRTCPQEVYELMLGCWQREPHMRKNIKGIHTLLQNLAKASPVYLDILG
# Chain of Vascular endothelial growth factor receptor 1 (P17948 whole entry): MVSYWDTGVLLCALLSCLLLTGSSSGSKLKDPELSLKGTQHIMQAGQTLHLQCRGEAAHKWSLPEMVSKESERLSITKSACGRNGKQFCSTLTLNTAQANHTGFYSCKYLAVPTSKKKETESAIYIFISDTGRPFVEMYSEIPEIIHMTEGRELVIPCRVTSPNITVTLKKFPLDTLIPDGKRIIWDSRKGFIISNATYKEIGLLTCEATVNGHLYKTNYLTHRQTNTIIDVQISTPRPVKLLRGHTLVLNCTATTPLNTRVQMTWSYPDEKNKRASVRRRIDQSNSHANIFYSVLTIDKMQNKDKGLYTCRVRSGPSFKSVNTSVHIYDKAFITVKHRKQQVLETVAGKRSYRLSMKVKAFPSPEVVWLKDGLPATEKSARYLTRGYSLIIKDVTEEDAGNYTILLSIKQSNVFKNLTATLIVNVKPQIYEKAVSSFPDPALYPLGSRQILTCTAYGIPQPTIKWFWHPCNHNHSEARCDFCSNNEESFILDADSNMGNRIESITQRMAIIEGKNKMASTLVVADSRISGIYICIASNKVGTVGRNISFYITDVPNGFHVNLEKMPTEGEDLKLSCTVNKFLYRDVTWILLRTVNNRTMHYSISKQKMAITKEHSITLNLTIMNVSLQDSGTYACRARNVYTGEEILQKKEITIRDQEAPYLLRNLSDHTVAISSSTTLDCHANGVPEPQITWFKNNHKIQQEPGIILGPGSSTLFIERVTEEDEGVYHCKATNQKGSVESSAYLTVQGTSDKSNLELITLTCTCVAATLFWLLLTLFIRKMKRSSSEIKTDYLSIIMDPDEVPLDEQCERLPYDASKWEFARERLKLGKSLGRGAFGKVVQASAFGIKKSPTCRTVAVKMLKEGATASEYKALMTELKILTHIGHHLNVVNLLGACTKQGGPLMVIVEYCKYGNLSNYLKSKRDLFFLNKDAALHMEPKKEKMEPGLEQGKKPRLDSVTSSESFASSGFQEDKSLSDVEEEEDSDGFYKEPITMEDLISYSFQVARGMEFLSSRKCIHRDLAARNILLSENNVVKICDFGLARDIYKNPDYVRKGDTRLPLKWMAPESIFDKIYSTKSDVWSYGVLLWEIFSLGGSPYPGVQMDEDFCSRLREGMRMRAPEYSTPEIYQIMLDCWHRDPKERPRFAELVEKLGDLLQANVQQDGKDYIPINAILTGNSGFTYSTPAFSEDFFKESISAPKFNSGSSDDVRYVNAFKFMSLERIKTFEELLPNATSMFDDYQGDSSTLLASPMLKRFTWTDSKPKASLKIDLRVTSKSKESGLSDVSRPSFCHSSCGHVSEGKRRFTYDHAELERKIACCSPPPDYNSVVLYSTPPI
# Chain of Mitogen-activated protein kinase 9 (P45984 whole entry): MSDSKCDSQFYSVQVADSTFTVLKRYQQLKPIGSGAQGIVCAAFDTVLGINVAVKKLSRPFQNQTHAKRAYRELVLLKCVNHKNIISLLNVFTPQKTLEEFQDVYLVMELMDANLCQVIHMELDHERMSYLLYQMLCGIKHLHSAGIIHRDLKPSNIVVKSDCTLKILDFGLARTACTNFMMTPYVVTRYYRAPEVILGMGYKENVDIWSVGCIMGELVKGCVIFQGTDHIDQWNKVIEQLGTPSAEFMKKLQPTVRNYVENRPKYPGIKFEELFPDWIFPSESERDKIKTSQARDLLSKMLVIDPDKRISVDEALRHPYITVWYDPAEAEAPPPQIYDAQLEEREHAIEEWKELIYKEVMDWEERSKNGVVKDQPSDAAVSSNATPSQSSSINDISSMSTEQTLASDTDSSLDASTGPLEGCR
# Chain of Serine/threonine-protein kinase pim-2 (Q9P1W9 whole entry): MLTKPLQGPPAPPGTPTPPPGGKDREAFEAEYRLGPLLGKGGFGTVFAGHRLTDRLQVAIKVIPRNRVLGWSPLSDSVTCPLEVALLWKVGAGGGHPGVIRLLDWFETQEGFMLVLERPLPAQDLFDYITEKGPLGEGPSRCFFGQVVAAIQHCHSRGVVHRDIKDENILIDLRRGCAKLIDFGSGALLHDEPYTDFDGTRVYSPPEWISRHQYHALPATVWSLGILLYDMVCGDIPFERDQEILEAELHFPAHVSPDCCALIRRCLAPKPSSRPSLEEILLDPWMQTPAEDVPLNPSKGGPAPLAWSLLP
smiles,measurement,setting,value
CNC(=O)Nc1ccc2c(c1)CC[C@@]21OC(=O)N(CC(=O)N(Cc2ccc(F)cc2)[C@@H](C)C(F)(F)F)C1=O [A-485],EC50,SU-DHL-8,540 nM
same,EC50,NCI-H1373,2340 nM
same,IC50,[1],> 10 µM
same,IC50,Insulin receptor,> 10 µM
same,EC50,NCI-H23,1790 nM
same,IC50,[2],> 10 µM
same,IC50,Aurora kinase B,> 10 µM
same,EC50,Karpas-1106P,410 nM
same,EC50,OPM-2,620 nM
same,IC50,[3],> 10 µM
same,IC50,[4],> 10 µM
same,IC50,[5],> 10 µM
same,IC50,[6],> 10 µM
same,EC50,K562,1270 nM
same,EC50,SK-MEL-2,> 10 µM
same,EC50,HCC1143,> 10 µM
same,EC50,THP-1,3.51 µM
same,EC50,NCI-H128,> 10 µM
same,EC50,DU-4475,670 nM
same,Tmax,[7],3 h
same,EC50,CAL-120,> 10 µM
same,IC50,[8],> 10 µM
same,IC50,[9],> 10 µM
same,INH,[10],1.14 µM
same,EC50,SUD4,720 nM
same,EC50,HCC1806,2950 nM
same,EC50,Raji,460 nM
same,IC50,[11],> 10 µM
same,inhibition at 10 µM,MAO-A,28%
same,IC50,[12],> 10 µM
same,EC50,cells,1690 nM
same,IC50,[13],> 10 µM
same,IC50,[14],> 10 µM
same,IC50,[15],> 10 µM
same,EC50,SK-MEL-1,570 nM
same,IC50,[16],> 10 µM
same,half-life,[17],180 min
same,inhibition,LuCaP-77 CR cell,Active
same,EC50,AMO1,1090 nM
same,EC50,DOHH-2,750 nM
same,EC50,NCI-H1836,> 10 µM
